Screens (PubChem BioAssay)
Sampled rows, rich in hits. Any-hit rate of the full collection: about 2.9%.
CHO-K1 Ca antag: M1 antagonist counterscreen hit in parental CHO-K1 cells | ATP-induced calcium, Fluo-8 fluorescence | inhibition, % at 3 µM | 360,000 tested, 0.6% active | AID 602250;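 active = inhibition above a per-plate cutoff, the plate's mean sample inhibition plus 3 SD, cut at about 24% in these data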;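 note: 0% = DMSO plus EC80 ATP and 100% = DMSO alone without ATP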
OX1R antag-1: OX1R (human) antagonism; AID 485270; O43613; inhibition, % at 6.6 µM; OX1R-expressing cells, FRET antagonist read-out; 330,000 tested, 1.8% active; in the data active = inhibition mostly above about 38%, no sharp cut-off; inactive = mostly below about 40%;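 note: 0% = agonist challenge alone and 100% = reference antagonist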
Target sequence (O43613 whole entry, looked up): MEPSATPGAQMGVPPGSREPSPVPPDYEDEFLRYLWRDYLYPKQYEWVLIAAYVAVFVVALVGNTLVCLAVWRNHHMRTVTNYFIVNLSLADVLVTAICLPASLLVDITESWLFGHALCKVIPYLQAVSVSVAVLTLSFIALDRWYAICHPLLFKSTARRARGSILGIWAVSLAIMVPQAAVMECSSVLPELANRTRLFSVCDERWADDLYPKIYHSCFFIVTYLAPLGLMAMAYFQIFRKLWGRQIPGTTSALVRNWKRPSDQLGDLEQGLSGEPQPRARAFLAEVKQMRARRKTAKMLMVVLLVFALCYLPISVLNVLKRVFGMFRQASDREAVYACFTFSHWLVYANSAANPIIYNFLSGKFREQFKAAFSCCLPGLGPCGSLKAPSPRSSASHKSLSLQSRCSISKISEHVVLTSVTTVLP
M1 ag parental: nonselective activator or artifact in parental CHO-K1 cells; Fluo-8 calcium fluorescence; scaled to maximal ATP response, vehicle zero; activation, % at 3 µM; 360,000 tested, 0.48% active; in the data active = activation above about 15%;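 note: untransfected CHO-K1 host cells lacking M1 receptor as counterscreen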
OX1R antag-2: blocks the human orexin 1 receptor; CHO/OX1R cells, Fluo-8 calcium fluorescence, orexin A; inhibition, % at 5 µM; 330,000 tested, 0.43% active;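 active = inhibition above its plate's threshold, mean inhibition of all tested compounds on the plate plus 3 SD, cut at about 37% in these data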;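 note: 0% = orexin A challenge wells and 100% = SB-334867-A antagonist wells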
CHO parental Ca: counter-screen: ATP calcium response change in parental CHO cells. inhibition, % at 5.6 µM. parental CHO-K1, ATP-induced calcium, Fluo-8 fluorescence. 330,000 tested, 0.63% active;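 active = inhibition above that plate's mean sample inhibition plus 3 SD, cut at about 26% in these data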;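 note: 0% = ATP-challenged DMSO wells and 100% = DMSO wells without ATP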
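Test system: untransfected parental CHO cell line; also added: ATP stimulus; dosing: 5.6 µM, single dose; signal: calcium-sensitive Fluo-8 fluorescence; measure: percent inhibition of ATP-evoked calcium rise, normalized to controls; benchmarks: low control ATP plus DMSO, high control DMSO only; replication: one well per compound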
M1 PAM parental: nonselective activator or artifact in parental CHO-K1 calcium assay; 360,000 tested, 0.02% active; ATP EC20, Fluo-8 calcium fluorescence; 0% at ATP EC20, 100% at ATP max; AID 602247; activation, % at 3 µM;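 active = activation above the run cutoff, the mean activation of all test compounds plus 3 SD, cut at about 40% in these data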;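 note: peak over basal fluorescence ratio in a 140 s read after ATP addition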
Numbers without * were called inactive; / = no result given.

SMILES	CHO-K1 Ca antag	OX1R antag-1	M1 ag parental	OX1R antag-2	CHO parental Ca	M1 PAM parental
Cc1cc(OCC(=O)Nc2ccncc2)cc(C)c1Cl	16	-3	10	53*	44*	-8
COCCNC(=O)c1cc2c(=O)n3cccc(C)c3nc2n(Cc2ccncc2)c1=N	1	49*	0	-21	-9	7
Cc1ccccc1CN(C)C(=O)COC(=O)c1ccc2[nH]c(C)c(C)c2c1	5	53*	0	31	-16	-20
CN(C)c1cccc(C(=O)Nc2nnc(Cc3ccccc3)s2)c1	-17	39	0	7	-17	-9
CCC(=O)N1CCc2cc(S(=O)(=O)CCC(=O)Nc3ccc(F)c(F)c3)ccc21	35*	27	0	-14	-16	-8
O=C(CNC(=O)c1cccc(Cl)c1)Nc1ccc(F)c(F)c1F	1	5	1	-19	7	1
CCCCc1cc(O)c(CCCC)c(O)c1	48*	8	47*	102*	80*	-9
N#C/C(=C/c1ccc(N2CCCCCC2)o1)c1cccc(F)c1	-14	11	1	-17	-13	3
CC(CNCc1ccc2c(c1)OCO2)NCc1ccc2c(c1)OCO2 (centres undefined)	-24	6	2	-25	-13	43*
O=C(CC(=O)c1ccccc1[N+](=O)[O-])c1ccccc1	/	12	/	-13	-10	/
Nc1cc(N)nc(SCC(=O)N2CCN(S(=O)(=O)c3ccccc3)CC2)n1	-24	3	1	-15	1	17
Cc1nc(SCC(=O)Nc2sccc2C(N)=O)c2c(C)c(C)sc2n1	-9	/	5	/	/	20
CCN(C[C@H]1N[C@@](Cc2ccccc2)(C(=O)OC)[C@H]2C(=O)N(Cc3ccccc3)C(=O)[C@@H]12)C(=O)Nc1ccc(Cl)cc1	9	30	8	29	-4	-6
COC(=O)c1cc2c(C)cc3ccc(C)cn3c-2c1C(=O)OC	4	65	0	-14	-25	-1
O=C(NCc1ccco1)c1ccc(Cn2cc([N+](=O)[O-])cn2)o1	13	6	0	-10	-6	-11
Cc1nccn1-c1ccc(NC(=O)[C@H]2O[C@@H](n3ccc(N)nc3=O)[C@H](O)[C@@H]2O)cc1	-16	/	1	/	/	13
Cc1cccc(C)c1NC(=O)CNC(=O)c1ccc2c(c1)NC(=O)CS2	-22	11	1	-13	-11	22
O=C(NC1CCOC1=O)OCc1ccccc1 (centres undefined)	-9	/	0	/	/	8
COC(=O)C1CCCCN1C(=O)c1cc(COc2cccc3cccnc23)on1 (centres undefined)	9	15	2	-10	-3	5
O=C(NCc1ccccc1)c1cccc2c1C(=O)c1ccc(/C=C/c3ccccc3)cc1S2(=O)=O	-7	13	0	-16	10	-9
COc1ccc(-c2cc(NC=O)c3ncc(-c4ccc(OC)c(OC)c4)n3c2)cc1	1	/	1	/	/	8
Cc1ccccc1-c1cc2c(nn1)-c1ccccc1C2=O	25*	72*	0	-14	-38	-7
CCc1ccc(OCC(=O)Nc2ccncc2)c(Br)c1	21	4	9	28	27	-26
COc1ccc(OC)c(NC(=O)COC(=O)CCNc2ccccc2OC)c1	-3	55*	-1	-4	-14	16
COc1ccc2[nH]c3c(N4CCc5ccccc5C4)ncnc3c2c1	9	52	11	12	15	-26
SMILES	CHO-K1 Ca antag	OX1R antag-1	M1 ag parental	OX1R antag-2	CHO parental Ca	M1 PAM parental
Cc1ccc(S(=O)(=O)c2c(C)cc(C)nc2Cl)cc1	-1	7	0	3	-8	9
COc1ccc(-c2[nH]ncc2N=Nc2cc(C)cc(C)c2)cc1	-1	17	-1	4	23	4
Cn1c(=O)c2c(nc(Oc3ccccc3Br)n2C)n(C)c1=O	-9	/	1	/	/	3
COc1cccc(C(O)c2ncc(-c3ccc(Cl)cc3)[nH]2)c1 (centres undefined)	8	/	0	/	/	-9
Cc1cc(C(=O)Nc2ccon2)ccc1[N+](=O)[O-]	2	20	21*	-10	-13	2
COc1ccc2oc3ccccc3c(=O)c2c1	-8	37	-1	-19	-4	14
Nc1ccc(C(=O)OCC(=O)N2CCOCC2)cc1[N+](=O)[O-]	-3	49*	0	6	3	14
CCC(C)N1CCCC1C(=O)Nc1c(C)cc(C)cc1C (centres undefined)	25*	9	-1	-13	4	-10
CCOc1ccc(S(=O)(=O)NCc2ccncc2)cc1NC(=O)c1ccccc1F	8	32	0	-26	-27	13
CC(C)c1ccccc1-n1c(SCC(=O)N2CCc3ccccc3C2)nc2ccccc2c1=O	-6	73*	1	24	-13	16
CCN(CC)CCC(=O)Nc1cccc2c1C(=O)c1ccccc1C2=O	8	74*	0	-40	-12	-8
O=C(Nc1cc(Cl)ccc1-n1cncn1)c1ccc([N+](=O)[O-])s1	-16	30	4	-13	-12	17
Cn1c(N)c(C(=O)COC(=O)c2cccc(S(=O)(=O)N3CCCCC3)c2)c(=O)n(C)c1=O	29*	9	0	-23	-4	-10
Cc1scc(C(=O)N/N=C/c2ccc([N+](=O)[O-])o2)c1C	-2	51*	1	-18	-5	7
CCOc1ccc(-c2cc(C(=O)N/N=C/c3cccnc3)c3ccccc3n2)cc1	13	15	24*	-36	-49	-1
COc1ccc(S(=O)(=O)N2CCN(c3ccc(C)cc3C)CC2)cc1OC	0	14	3	-25	36*	10
COc1ccccc1N1C(=NC(=O)CCc2ccccc2)SC2CS(=O)(=O)CC21 (centres undefined)	-3	9	0	-21	-10	12
O=S(=O)(Nc1ccncc1)c1cc(Cl)c(Cl)cc1Cl	-5	3	1	-1	7	8
COc1ccc(OC)c(NC(=O)c2cnc3n(c2=O)CCS3)c1	26*	8	0	-23	-11	-15
CC(C)(C)C(=O)OCCNc1nc(-c2ccccc2)nc2ccccc12	-5	72*	2	-13	-17	7
COc1ccc(S(=O)(=O)N(Cc2cccs2)C2CCCC2)cc1	-1	44	0	54*	44*	9
CC(C)n1c2ccccc2c2nnc(SCC(=O)OCN3C(=O)c4ccccc4C3=O)nc21	1	50*	4	-1	-17	9
COC(=O)CCC(=O)OC1(C)C(=O)C=C2C=C(C3CC3)N(Cc3ccccc3)C=C2C1=O (centres undefined)	-3	76*	0	-22	-3	0
CC1(c2ccc(Cl)cc2)NC(=O)N(CC(=O)N2CCc3ccccc32)C1=O (centres undefined)	-6	-2	19*	21	-3	8
O=[N+]([O-])c1ccc(O)c2ncccc12	-5	25	1	3	6	23
